Converted amounts (≈) assume the structure as drawn. The source made the active and inactive calls. The calls are words filed in the database; no cut-off is given here.
How the values were obtained:
[1] = Half life in mouse lung homogenate by LC-MS analysis; assay type: ADME, tissue-based
Method in brief: (§1)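 Freshly prepared compound solutions (10 μM) incubated at 37 °C in PBS, mouse serum or mouse lung homogenate. Parent and released product followed by LC-MS, RP-HPLC on C18 with ammonium acetate pH 7.4/acetonitrile gradient, 365 nm detection. Half-life taken from disappearance over time.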

Mus musculus [2] = assay: Prodrug activation in ovalbumin sensitized Balb/c mouse hypereosinophilia model assessed as chalcone-4 release in lungs at 30 nmol/kg administered intranasally; assay type: organism-based; details: in vivo, inhaled_or_intranasal
Mus musculus [3] = assay: Antiinflammatory activity in ovalbumin sensitized Balb/c mouse hypereosinophilia model assessed as inhibition of neutrophil recruitment at 30 nmol/kg administered intranasally 2 hrs prior to ovalbumin challenge measured 24 hrs post the last ovalbumin challenge by BAL analysis; assay type: functional, organism-based
Method in brief: (§2)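 8-day airway hypereosinophilia model in OVA-sensitized mice; OVA (10 μg in 25 μL saline, 12.5 μL/nostril) given intranasally on days 5, 6, 7 under ip ketamine 50 mg/kg/xylazine 3.33 mg/kg. Compound in PBS (25 μL) given intranasally 2 h before each challenge. BAL cell counts by hemocytometer plus Hemacolor-stained cytospin differentials (≥400 cells), as absolute numbers; n = 6 mice/group.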

Mus musculus [4] = assay: Antiinflammatory activity in ovalbumin sensitized Balb/c mouse hypereosinophilia model assessed as inhibition of eosinophil recruitment administered intranasally 2 hrs prior to ovalbumin challenge for 3 days; assay type: functional, organism-based; method in brief: as §2
Mus musculus [5] = assay: Antiinflammatory activity in ovalbumin sensitized Balb/c mouse hypereosinophilia model assessed as inhibition of neutrophil recruitment at 22 nmol/kg administered intranasally 2 hrs prior to ovalbumin challenge for 3 days; assay type: functional, organism-based; method in brief: as §2
Mus musculus [6] = assay: Antiinflammatory activity in ovalbumin sensitized Balb/c mouse hypereosinophilia model assessed as inhibition of macrophage recruitment at 22 nmol/kg administered intranasally 2 hrs prior to ovalbumin challenge for 3 days; assay type: functional, organism-based; method in brief: as §2
Mus musculus [7] = assay: Antiinflammatory activity in ovalbumin sensitized Balb/c mouse hypereosinophilia model assessed as inhibition of eosinophil recruitment at 30 nmol/kg administered intranasally 2 hrs prior to ovalbumin challenge measured 24 hrs post the last ovalbumin challenge by BAL analysis; assay type: functional; details: inhaled or nasal; method in brief: as §2
[8] = Half life in PBS buffer by LC-MS analysis; assay type: physicochemical; method in brief: as §1
Mus musculus [9] = assay: Antiinflammatory activity in ovalbumin sensitized Balb/c mouse hypereosinophilia model assessed as inhibition of eosinophil recruitment at 22 nmol/kg administered intranasally 2 hrs prior to ovalbumin challenge for 3 days; assay type: functional; method in brief: as §2
Mus musculus [10] = assay: Antiinflammatory activity in ovalbumin sensitized Balb/c mouse hypereosinophilia model assessed as inhibition of lymphocyte recruitment at 22 nmol/kg administered intranasally 2 hrs prior to ovalbumin challenge for 3 days; assay type: functional, organism-based; method in brief: as §2
Mus musculus [11] = assay: Prodrug activation in ovalbumin sensitized Balb/c mouse hypereosinophilia model assessed as chalcone-4 release in lungs at 22 nmol/kg administered intranasally after 15 mins; assay type: organism-based; details: in vivo, inhaled_or_intranasal, 0.25 h
Method in brief: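 LC-MS detection of released parent chalcone in mouse lung tissue 15 min after intranasal dosing of prodrug.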

Mus musculus [12] = assay: Antiinflammatory activity in ovalbumin sensitized Balb/c mouse hypereosinophilia model assessed as inhibition of lymphocyte recruitment at 30 nmol/kg administered intranasally 2 hrs prior to ovalbumin challenge measured 24 hrs post the last ovalbumin challenge by BAL analysis; assay type: functional, organism-based; method in brief: as §2
[13] = biological target: T1, C-X-C chemokine receptor type 4 (Homo sapiens, UniProt P61073); assay: Inhibition of EGFP-tagged human CXCR4 expressed in HEK293 cells assessed as inhibition of CXCL12-TR binding at 5 uM incubated for 5 mins prior to CXCL12-TR addition by FRET assay; assay type: cell-based
T1 sequence (P61073 whole entry): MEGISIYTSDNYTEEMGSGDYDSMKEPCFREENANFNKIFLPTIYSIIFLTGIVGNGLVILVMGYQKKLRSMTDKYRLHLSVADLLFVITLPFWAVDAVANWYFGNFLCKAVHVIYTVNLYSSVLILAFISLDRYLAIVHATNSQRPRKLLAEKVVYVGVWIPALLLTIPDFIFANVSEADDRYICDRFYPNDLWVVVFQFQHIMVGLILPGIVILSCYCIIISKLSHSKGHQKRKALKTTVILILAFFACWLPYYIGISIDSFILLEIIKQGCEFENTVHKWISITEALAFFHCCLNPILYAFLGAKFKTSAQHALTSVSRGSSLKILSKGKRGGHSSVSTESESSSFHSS
Method in brief: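 Binding of Texas Red-labelled CXCL12 (100 nM) to EGFP-tagged CXCR4 read by FRET as real-time decline of EGFP emission at 510 nm. Compound tested at 5 μM; percent inhibition of binding reported.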

Mus musculus [14] = assay: Antiinflammatory activity in ovalbumin sensitized Balb/c mouse hypereosinophilia model assessed as inhibition of macrophage recruitment at 30 nmol/kg administered intranasally 2 hrs prior to ovalbumin challenge measured 24 hrs post the last ovalbumin challenge by BAL analysis; assay type: functional, organism-based; method in brief: as §2
[15] = Half life in mouse serum by LC-MS analysis; assay type: ADME, cell-free; method in brief: as §1
[16] = Solubility of the compound in HEPES buffer at pH 7.4 after 24 hrs; assay type: physicochemical
Method in brief: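 Thermodynamic solubility in aqueous HEPES buffer, pH 7.4, 22 °C, after 24 h incubation; tested up to 30 mM.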

[17] = biological target: T1, C-X-C chemokine receptor type 4; assay: Inhibition of EGFP-tagged human CXCR4 expressed in HEK293 cells assessed as inhibition of CXCL12-TR binding incubated for 5 mins prior to CXCL12-TR addition by FRET assay; assay type: cell-based

Row | half-life [1] [h] | half-life [8] [h] | inhibition [13] [%] | half-life [15] [h] | solubility at 24 h [16] [µM] | Ki [17] [nM] | SMILES | Drug metabolism (Mus musculus [2]) | inhibition (Mus musculus [3]) | IC50 (Mus musculus [4]) [nmol/kg] | inhibition (Mus musculus [5]) | inhibition (Mus musculus [6]) | inhibition in vivo at 0.03 µmol/kg (Mus musculus [7]) [%] | inhibition in vivo at 0.022 µmol/kg (Mus musculus [9]; inhaled or nasal) [%] | inhibition (Mus musculus [10]) | Drug metabolism (Mus musculus [11]) | inhibition (Mus musculus [12]) | inhibition (Mus musculus [14]) | inhibition (Mus musculus [9])
1 | < 0.25 | > 10 | 5 | 2 | > 30000 |  | COc1cc(/C=C/C(=O)c2ccc(Cl)cc2)ccc1OP(=O)([O-])[O-].[Na+].[Na+] | Active | Active | 10 | Active | inactive | 64 | 56 | Active | Active | Active | inactive | 
2 | > 6 | > 10 | 90 | > 10 | 9 (≈ 2.6 µg/mL) | 53 | COc1cc(/C=C/C(=O)c2ccc(Cl)cc2)ccc1O | Active |  |  | inactive | inactive |  |  | inactive |  |  |  | inactive
3 | 0.5 | > 10 | 4 | > 10 | 1430 |  | COc1cc(/C=C/C(=O)c2ccc(Cl)cc2)ccc1OS(=O)(=O)[O-].[Na+] | Active | Active |  |  |  | 69 |  |  |  | Active | inactive | 
4 | < 0.0833 | 0.2 | 15 | < 0.0833 | 42 |  | COc1cc(/C=C/C(=O)c2ccc(Cl)cc2)ccc1OC(=O)[C@H](N)CO.Cl | Active | Active |  |  |  | 67 |  |  |  | Active | inactive | 

Reference: ChEMBL document CHEMBL2203198, “Prodrugs of a CXC Chemokine-12 (CXCL12) Neutraligand Prevent Inflammatory Reactions in an Asthma Model in Vivo” (ACS Med Chem Lett, 2012)
